Data as given in ChEMBL document CHEMBL6115053, “Optimization and Characterization of N-Acetamide Indoles as Antimalarials That Target PfATP4” (J Med Chem, 2025).
In brackets after ≈: the same amount, converted by molar mass. Activity calls are given as the source filed them. No cut-off for these calls is given here.

Key:
[1] = tested on: Plasmodium falciparum; assay: Antiplasmodial activity against Plasmodium falciparum 3D7 infected in human […] cells incubated for 72 hrs; type: functional, organism-based; details: 3D7, 72 h
[2] = tested on: Plasmodium falciparum; assay: Antiplasmodial activity against W454-resistant population 1 Plasmodium falciparum 3D7 harboring Plasmodium falciparum ATP4 L928F mutant by LDH assay; type: functional, organism-based
[3] = tested on: Plasmodium falciparum; assay: Antiplasmodial activity against W454-resistant population 2 Plasmodium falciparum 3D7 harboring Plasmodium falciparum ATP4 L928F mutant by LDH assay; type: functional, organism-based
[4] = tested on: Plasmodium falciparum; assay: Antiplasmodial activity against W454-resistant population 3 Plasmodium falciparum 3D7 harboring Plasmodium falciparum ATP4 L928F mutant by LDH assay; type: functional, organism-based
[5] = tested on: Plasmodium falciparum; assay: Antiplasmodial activity against multidrug-resistant Plasmodium falciparum Dd2 harboring plasmodium falciparum ATP4 I398F/P990R/D1247Y mutant by SYBR green staining based analysis; type: functional, organism-based
[6] = tested on: Plasmodium falciparum; assay: Antiplasmodial activity against multidrug-resistant Plasmodium falciparum Dd2 harboring plasmodium falciparum ATP4 G358S mutant by SYBR green staining based analysis; type: functional, organism-based
[7] = tested on: Plasmodium falciparum; assay: Antiplasmodial activity against N-(2,6-difluorophenyl)-2-(6-(5-methyl-1,3,4-oxadiazol-2-yl)-1H-indol-1-yl)acetamide-resistant Plasmodium falciparum Dd2 harboring plasmodium falciparum ATP4 F156L mutant by SYBR green staining based analysis; type: functional, organism-based
[8] = tested on: Plasmodium falciparum; assay: Antiplasmodial activity against N-(2,6-difluorophenyl)-2-(6-(5-methyl-1,3,4-oxadiazol-2-yl)-1H-indol-1-yl)acetamide-resistant Plasmodium falciparum Dd2 harboring plasmodium falciparum ATP4 D425E mutant by SYBR green staining based analysis; type: functional, organism-based
[9] = tested on: Plasmodium falciparum; assay: Antiplasmodial activity against N-(2,6-difluorophenyl)-2-(6-(5-methyl-1,3,4-oxadiazol-2-yl)-1H-indol-1-yl)acetamide-resistant Plasmodium falciparum Dd2 harbouring ATP4 genome with 2.8 fold CNV by SYBR green staining based analysis; type: functional, organism-based
[10] = tested on: Plasmodium falciparum; assay: Antiplasmodial activity against Plasmodium falciparum 3D7 infected in RBC assessed as reduction in nucleotide level at 20 nM incubated for 5 hrs by LC-MS analysis; type: functional, organism-based
[11] = tested on: Plasmodium falciparum; assay: Antiplasmodial activity against Plasmodium falciparum 3D7 infected in RBC assessed as reduction in pyrimidine-deoxyribonucleotides level at 20 nM incubated for 5 hrs by LC-MS analysis; type: functional, organism-based
[12] = tested on: Plasmodium falciparum; assay: Antiplasmodial activity against Plasmodium falciparum 3D7 infected in RBC assessed as reduction in deoxythymidine triphosphate level at 20 nM incubated for 5 hrs by LC-MS analysis; type: functional, organism-based
[13] = tested on: Plasmodium falciparum; assay: Antiplasmodial activity against Plasmodium falciparum 3D7 infected in RBC assessed as reduction in deoxythymidine diphosphate level at 20 nM incubated for 5 hrs by LC-MS analysis; type: functional, organism-based
[14] = tested on: Plasmodium falciparum; assay: Antiplasmodial activity against Plasmodium falciparum 3D7 infected in RBC assessed as reduction in deoxycytidine monophosphate level at 20 nM incubated for 5 hrs by LC-MS analysis; type: functional, organism-based
[15] = tested on: Plasmodium falciparum; assay: Antiplasmodial activity against Plasmodium falciparum 3D7 infected in RBC assessed as reduction in extracellular parasite growth at 6.7 nM measured for 8 hrs by Giemsa-staining based microscopic analysis; type: functional; parameters: scale not given: the % may be the effect or the level left
In short: (§1)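 Giemsa-stained thin smears were read at 8 h and the percentages of extracellular and intracellular parasites counted, compared with untreated parasites at 0 h.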

[16] = tested on: Plasmodium falciparum; assay: Antiplasmodial activity against Plasmodium falciparum 3D7 infected in RBC assessed as reduction in extracellular parasite growth at 0.7 µM measured for 8 hrs by Giemsa-staining based microscopic analysis; parameters: scale not given: the % may be the effect or the level left
[17] = tested on: Plasmodium falciparum; assay: Antiplasmodial activity against asexual Plasmodium falciparum 3D7 infected in human […] cells assessed as reduction in parasite growth measured for 72 hrs by LDH assay; type: functional, organism-based; details: 3D7, 72 h
[18] = tested on: HepG2; assay: Cytotoxicity against human HepG2 cells assessed as inhibition of cell growth incubated for 48 hrs by celltiterglo assay; type: toxicity, cell-based; details: hepg2, 48 h
[19] = Aqueous solubility in PBS buffer at pH 7.4; type: physicochemical
[20] = Metabolic stability in human liver microsome assessed as intrinsic clearance; type: ADME; details: microsomes
[21] = Metabolic stability in mouse liver microsome assessed as intrinsic clearance; type: ADME; details: microsomes
[22] = Metabolic stability in rat hepatocyte […] assessed as intrinsic clearance measured per 10^6 cells; type: ADME, cell-based; details: hepatocytes
[23] = Lipophilicity, logD of compound at pH 7.4 by shake-flask method; type: physicochemical; details: buffer
[24] = tested on: Plasmodium falciparum; assay: Antiplasmodial activity against Plasmodium falciparum Dd2-B2; type: functional, organism-based
[25] = tested on: Plasmodium falciparum; assay: Antiplasmodial activity against Plasmodium falciparum Dd2-B2 assessed as parasite clearance at 3 times IC90 incubated for 5 days; type: functional, organism-based; details: time 5.0 day
[26] = tested on: Plasmodium falciparum; assay: Antiplasmodial activity against Plasmodium falciparum Dd2-B2 assessed as parasite clearance at 3 times IC90 incubated for 42 days by flow cytometry analysis; type: functional, organism-based; details: time 42.0 day
[27] = tested on: Plasmodium falciparum; assay: Antiplasmodial activity against Plasmodium falciparum Dd2-B2 assessed as reduction in recrudescence measured for 42 days by flow cytometry; type: functional, organism-based; details: time 42.0 day
[28] = tested on: Plasmodium falciparum; assay: Antiplasmodial activity against asexual blood stage Plasmodium falciparum Dd2-B2 assessed as parasite recrudescence by measuring minimum inoculum of resistance measured for 40 days by flow cytometry; type: functional; details: time 40 day
[29] = tested on: Plasmodium falciparum; assay: Antiplasmodial activity against Plasmodium falciparum 3D7 harboring Plasmodium falciparum ATP4 […] mutant by SYBR green staining based flow cytometry analysis; type: functional, organism-based
[30] = tested on: Plasmodium falciparum; assay: Antiplasmodial activity against Plasmodium falciparum 3D7 infected in RBC assessed as reduction in parasite growth measured for 8 hrs by Giemsa-staining based microscopic analysis; type: functional, organism-based; in short: as §1
[31] = tested on: Plasmodium falciparum; assay: Antiplasmodial activity against Plasmodium falciparum 3D7 infected in RBC assessed as reduction in extracellular parasite growth at 0.03 uM measured for 8 hrs by Giemsa-staining based microscopic analysis; type: functional; parameters: scale not given: the % may be the effect or the level left; in short: as §1
[32] = tested on: Plasmodium falciparum; assay: Antimalarial activity against Plasmodium falciparum NF54 infected assessed as inhibition of male gamete formation incubated for 48 hrs by automated bright field microscopic analysis; type: functional, organism-based; details: NF54, 48 h
[33] = tested on: Plasmodium falciparum; assay: Antimalarial activity against Plasmodium falciparum NF54 infected assessed as inhibition of female gamete formation incubated for 48 hrs by automated bright field microscopic analysis; type: functional, organism-based; details: NF54, 48 h

| SMILES | EC50 [1] [nM] | EC50 [2] [nM] | EC50 [3] [nM] | EC50 [4] [nM] | EC50 [5] [nM] | EC50 [6] [nM] | EC50 [7] [nM] | EC50 [8] [nM] | EC50 [9] [nM] | other results |
| --- | --- | --- | --- | --- | --- | --- | --- | --- | --- | --- |
| C[C@H]1Cc2c([nH]c3cc(Cl)c(F)cc23)[C@@]2(N1)C(=O)Nc1ccc(Cl)cc12 [CIPARGAMIN] | 1 | < 2 | < 2 | 2 | 4 | > 100 | 3 | 2 | 4 | Activity [10]: inactive; Activity [11]: inactive; Activity [12]: inactive; Activity [13]: inactive; Activity [14]: inactive; Activity [15]: ~24% |
| N#Cc1cc(NC(=O)[C@H]2c3ccccc3C(=O)N(CC(F)(F)F)[C@@H]2c2cccnc2)ccc1F [SJ-733] | 61 | 579 | 537 | 533 | 95 | > 10000 | – | – | – | Activity [16]: ~24% |
| COc1cc(NC(=O)Cn2ccc3cc(F)c(-c4cnn(C)c4)cc32)cc(OC)c1OC | 4 | 47 | 44 | 44 | 10 | 42 | 40 | 19 | 23 | EC50 [17]: 7 nM; CC50 [18]: > 40000 nM; solubility kinetic [19]: 2.7 µM (≈ 1.18 µg/mL); intrinsic clearance (CLint) [20]: 69 µL/min/mg; intrinsic clearance (CLint) [21]: 90 µL/min/mg; intrinsic clearance (CLint) [22]: 1.9 uL/min/10^6 cells; logD [23]: 3.2; IC50 [24]: 17.3 nM; Activity [25]: Active; Activity [26]: Active; Activity [27]: Active; log10MIR [28]: 8.7; Activity [29]: Active; Activity [30]: Active; Activity [31]: ~24%; EC50 [32]: 190 nM; EC50 [33]: 180 nM |
